pIC50: −log10 of the molar value.
Assays:
[1] = tested on: HFF; assay: Cytotoxicity produced in human foreskin fibroblasts (HFF) cells was estimated by visual scoring of cells unaffected by virus infection in the plaque-reduction assay.; format: ADME, cell-based
Outline: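 Uninfected HFF cells in the HCMV plaque-reduction plates, examined at 30-fold magnification; drug-induced cytopathology scored 0–4 on the day of staining for plaque counting.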

[2] = tested on: Human betaherpesvirus 5; assay: Antiviral activity against human cytomegalovirus (HCMV) in plaque reduction assay; format: functional, organism-based
Outline: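 HCMV Towne strain (plaque-purified P0) on HFF monolayers; inoculum ~100 PFU in 0.2 mL; compounds dissolved in overlay medium; plaques counted after staining; IC50 from linear regression of percent inhibition vs log concentration; averages of duplicate or triplicate experiments.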

[3] = tested on: Human alphaherpesvirus 1; assay: Antiviral activity against herpes simplex virus type 1 (HSV-1) was performed by HSV-1 ELISA assays.; format: functional, organism-based
Outline: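 HSV-1 strain KOS (used in most experiments); ELISA read-out, quadruplicate wells; IC50 from linear regression of percent inhibition against log drug concentration.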

[4] = tested on: Human betaherpesvirus 5; assay: Antiviral activity against human cytomegalo virus (HCMV) in yield reduction assay; format: functional
[5] = tested on: KB; assay: Inhibitory activity against growth of KB cell.; format: functional, cell-based; settings: Homo sapiens
Outline: (§1)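 KB cells grown in MEM with Hank's salts plus 10% calf serum; logarithmically growing cells, staining-based growth read-out, quadruplicate assays; IC50 from linear regression of percent inhibition vs log drug concentration.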

[6] = tested on: Human betaherpesvirus 5; assay: Antiviral activity against human cytomegalovirus (HCMV) in yield reduction assay; format: functional
[7] = tested on: KB; assay: Inhibitory activity against growth of human epidermoid oral carcinoma KB cell line; format: functional, cell-based; outline: as §1

## OC[C@H]1OC(n2c(SCc3ccccc3)nc3ccc(Cl)cc32)[C@H](O)[C@@H]1O (stereo partly specified)
[1]
  pIC50: < 4.00
[2]
  pIC50: < 4.00
[3]
  pIC50: < 4.00

## Nc1nc2c(ncn2COC(CO)CO)c(=O)[nH]1 [GANCICLOVIR]
[1]
  pIC50: < 4.00
[4]
  IC90: 1.6 µM
[5]
  pIC50: < 4.00

## Nc1ccc2nc(Cl)n(C3O[C@H](CO)[C@@H](O)[C@H]3O)c2c1 (stereo partly specified)
[1]
  pIC50: < 3.52
[2]
  pIC50: < 4.00
[3]
  pIC50: < 4.00

## OC[C@H]1O[C@@H](n2cnc3cc(Cl)c(Cl)cc32)[C@H](O)[C@@H]1O [DICHLORORIBOBENZIMIDAZOLE]
[6]
  IC90: 19 µM

## O=[N+]([O-])c1ccc2[nH]c(Cl)nc2c1
[1]
  pIC50: 4.70
[2]
  pIC50: 5.22
[3]
  pIC50: 4.68

## OC[C@H]1O[C@@H](n2c(Cl)nc3cc(Cl)c(Cl)cc32)[C@H](O)[C@@H]1O
[2]
  pIC50: 5.55
[4]
  IC90: 1.3 µM

## OC[C@H]1OC(n2c(Cl)nc3cc(Cl)ccc32)[C@H](O)[C@@H]1O (stereo partly specified)
[1]
  pIC50: < 4.00
[2]
  pIC50: 3.82
[3]
  pIC50: < 4.00
[6]
  IC90: 100 µM

## OC[C@H]1OC(n2c(Cl)nc3ccc(Cl)cc32)[C@H](O)[C@@H]1O (stereo partly specified)
[1]
  pIC50: < 4.00
[2]
  pIC50: 4.24
[3]
  pIC50: < 4.00
[6]
  IC90: 52 µM

## CSc1nc2ccc(Cl)cc2n1C1O[C@H](CO)[C@@H](O)[C@H]1O (stereo partly specified)
[1]
  pIC50: < 4.00
[2]
  pIC50: < 4.00
[3]
  pIC50: > 4.00

## Nc1ccc2c(c1)nc(Cl)n2C1O[C@H](CO)[C@@H](O)[C@H]1O (stereo partly specified)
[1]
  pIC50: < 3.52
[2]
  pIC50: < 3.52

## COc1nc2ccc(Cl)cc2n1C1O[C@H](CO)[C@@H](O)[C@H]1O (stereo partly specified)
[1]
  pIC50: < 4.00
[7]
  pIC50: < 4.00
[2]
  pIC50: < 4.00
[3]
  pIC50: < 4.00

## OC[C@H]1O[C@@H](n2c(=S)[nH]c3ccc(Cl)cc32)[C@H](O)[C@@H]1O
[1]
  pIC50: < 4.00
[7]
  pIC50: < 4.00
[2]
  pIC50: < 4.00
[3]
  pIC50: < 4.00

From ChEMBL document CHEMBL1129079, “Synthesis and antiviral evaluation of certain disubstituted benzimidazole ribonucleosides” (J Med Chem, 1996)
